Reference: ChEMBL document CHEMBL1152901, “The synthesis and biological evaluation of para-substituted phenolic N-alkyl carbamates as endocannabinoid hydrolyzing enzyme inhibitors” (Eur J Med Chem, 2009)
Active and inactive are the calls of the source. The calls are words filed in the database; no cut-off is given here.

How the values were obtained:
Monoglyceride lipase = target: T1, Monoglyceride lipase (Rattus norvegicus, UniProt Q8R431); assay: Inhibition of MGL in Wistar rat cerebral membrane by HPLC; type: cell membranes
T1 sequence (Q8R431 whole entry): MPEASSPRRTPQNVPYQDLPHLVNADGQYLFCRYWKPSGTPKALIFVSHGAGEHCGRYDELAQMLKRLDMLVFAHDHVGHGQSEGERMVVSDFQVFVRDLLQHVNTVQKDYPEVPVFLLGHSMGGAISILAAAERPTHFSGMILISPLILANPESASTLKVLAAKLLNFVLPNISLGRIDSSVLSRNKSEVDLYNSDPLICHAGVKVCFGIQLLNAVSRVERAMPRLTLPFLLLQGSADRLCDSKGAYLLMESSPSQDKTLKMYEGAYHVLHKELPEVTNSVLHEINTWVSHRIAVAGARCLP
Summary of the method: (§1)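 Incubation is 90 min at 25 °C with 5 µg protein, 50 µM 2-AG, 100 mM NaCl and 5 mM MgCl2. The reaction is stopped with acidified acetonitrile (pH 3.0). 2-AG, 1(3)-AG and arachidonic acid are quantified by reversed-phase HPLC with UV at 211 nm. IC50 comes from a variable-slope fit, three experiments in duplicate; percentages are the mean of two in duplicate.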

[1] = target: T2, Fatty-acid amide hydrolase 1 (Rattus norvegicus, UniProt P97612); assay: Inhibition of FAAH in Wistar rat cerebral membrane by liquid scintillation counting; type: cell membranes
T2 sequence (P97612 whole entry): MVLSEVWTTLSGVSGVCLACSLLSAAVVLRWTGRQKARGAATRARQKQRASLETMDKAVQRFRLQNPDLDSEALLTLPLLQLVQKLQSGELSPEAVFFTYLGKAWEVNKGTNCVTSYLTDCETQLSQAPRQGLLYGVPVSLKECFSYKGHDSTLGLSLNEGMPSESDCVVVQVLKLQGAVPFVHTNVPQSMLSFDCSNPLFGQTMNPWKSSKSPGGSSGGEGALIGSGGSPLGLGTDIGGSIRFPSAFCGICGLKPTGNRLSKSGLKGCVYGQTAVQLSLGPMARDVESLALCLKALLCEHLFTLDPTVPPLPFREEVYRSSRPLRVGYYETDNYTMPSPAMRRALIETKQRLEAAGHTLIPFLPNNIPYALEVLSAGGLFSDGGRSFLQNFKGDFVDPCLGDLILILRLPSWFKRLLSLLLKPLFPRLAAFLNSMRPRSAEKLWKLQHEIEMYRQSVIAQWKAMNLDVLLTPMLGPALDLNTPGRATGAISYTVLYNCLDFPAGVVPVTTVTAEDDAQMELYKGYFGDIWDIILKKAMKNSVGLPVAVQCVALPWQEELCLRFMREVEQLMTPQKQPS
Summary of the method: (§2)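 Rat brain homogenate (10,000g supernatant from male Wistar forebrain, 8 weeks old), 18 µg protein, preincubated with inhibitor in DMSO (≤5% v/v) for 10 min at 37 °C in 0.1 M potassium phosphate pH 7.4 with 0.5% fatty-acid-free BSA. Then 2 µM AEA carrying [ethanolamine-1-3H]AEA is added for 10 min at 37 °C. The reaction is stopped with ethyl acetate and aqueous [3H]ethanolamine is counted. IC50 comes from a variable-slope sigmoidal fit, three experiments in duplicate; single-point values are the mean of two experiments in duplicate.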

[2] = target: T3, Fatty-acid amide hydrolase 1 (Rattus norvegicus) (UniProt P97612); assay: Inhibition of FAAH in Wistar rat cerebral membrane at 0.1 uM by liquid scintillation counting; type: cell membranes; summary of the method: as §2
T3 sequence (whole entry): T2 sequence (P97612 whole entry)

[3] = target: T4, Monoglyceride lipase (Rattus norvegicus) (UniProt Q8R431); assay: Inhibition of MGL in Wistar rat cerebral membrane assessed as residual activity at 1 mM by HPLC; values are per cent of control
T4 sequence (whole entry): T1 sequence (Q8R431 whole entry)

[4] = target: T4, Monoglyceride lipase (Rattus norvegicus); assay: Inhibition of MGL in Wistar rat cerebral membrane at 30 uM by HPLC; type: cell membranes; summary of the method: as §1
[5] = target: T4, Monoglyceride lipase (Rattus norvegicus); assay: Inhibition of MGL in Wistar rat cerebral membrane at 100 uM by HPLC; type: cell membranes; summary of the method: as §1
[6] = target: Monoglyceride lipase (Rattus norvegicus) (UniProt Q8R431); assay: Inhibition of MGL 2-AG hydrolysis in rat cerebellar membranes by liquid scintillation counting
[7] = target: T2, Fatty-acid amide hydrolase 1; assay: Inhibition of FAAH-mediated hydrolysis of [3H]anandamide in rat RBL2H3 cells; type: cell-based, RBL-2H3
Summary of the method: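 RBL2H3 cells are preincubated 10 min at 37 °C with compound with or without URB597. [ethanolamine-1-3H]AEA is then added at 100 nM and incubated a further 20 min at 37 °C, and hydrolysis is measured. Data are means, n = 5, analysed by repeated-measures one-way ANOVA with Dunnett's test.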

[8] = target: T3, Fatty-acid amide hydrolase 1 (Rattus norvegicus); assay: Irreversible inhibition of FAAH in Wistar rat brain homogenate at 246 nM by liquid scintillation counting; type: tissue-based
[9] = target: T3, Fatty-acid amide hydrolase 1 (Rattus norvegicus); assay: Inhibition of FAAH-mediated uptake of [3H]anandamide in rat RBL2H3 cells; type: cell-based; settings: RBL-2H3
Summary of the method: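 RBL2H3 cells are preincubated 10 min at 37 °C with compound with or without URB597. [arachidonoyl-3H]AEA is then added at 100 nM and incubated a further 10 min at 37 °C. Wells without cells serve as a comparison. Data are means, n = 4, analysed by repeated-measures one-way ANOVA with Dunnett's test.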

[10] = target: T2, Fatty-acid amide hydrolase 1; assay: Inhibition of FAAH-mediated anandamide hydrolysis in rat brain membrane; type: cell membranes
[11] = target: T4, Monoglyceride lipase (Rattus norvegicus); settings: Wistar, 100 uM
[12] = target: Monoglyceride lipase (Homo sapiens) (UniProt Q99685); assay: Inhibition of MGL in human recombinant MGL
[13] = target: T4, Monoglyceride lipase (Rattus norvegicus); assay: Inhibition of MGL in Wistar rat cerebral membrane at 1 mM by HPLC; type: cell membranes
Summary of the method: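 Rat cerebellar membranes were prepared by sucrose homogenisation, differential centrifugation and washing. […] Reactions were stopped with acidified acetonitrile (pH 3.0). 2-AG, 1(3)-AG and arachidonic acid were quantified by reversed-phase HPLC (UV 211 nm peak areas). Remaining activity is reported.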

[14] = target: T5, Monoglyceride lipase (Homo sapiens) (UniProt Q99685); assay: Irreversible inhibition of human MGL at 0.3 uM by liquid scintillation counting
T5 sequence (whole entry): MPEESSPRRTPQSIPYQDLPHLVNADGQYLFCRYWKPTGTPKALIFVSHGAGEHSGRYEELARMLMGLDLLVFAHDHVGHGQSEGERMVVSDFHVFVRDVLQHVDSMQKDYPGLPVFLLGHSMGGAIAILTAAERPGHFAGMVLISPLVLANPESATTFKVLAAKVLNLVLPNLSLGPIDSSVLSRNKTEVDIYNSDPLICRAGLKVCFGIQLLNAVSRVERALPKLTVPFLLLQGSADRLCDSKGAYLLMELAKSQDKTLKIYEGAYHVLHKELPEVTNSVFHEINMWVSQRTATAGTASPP
Summary of the method: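 Reversibility was tested on human recombinant MGL. The enzyme was preincubated with inhibitor at 50-fold the activity-assay enzyme level, then diluted […] into Tris-HCl pH 7.4/EDTA buffer with 50 μM 2-OG including [³H]2-OG. Samples taken at 0–60 min were stopped with cold ethyl acetate, and aqueous [³H]glycerol was counted by liquid scintillation. Activity was compared with DMSO vehicle over three independent experiments in duplicate.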

| Compound | IC50 (Monoglyceride lipase) | IC50 [1] | further results |
| --- | --- | --- | --- |
| O=C(NCCc1ccccc1)Oc1ccc(C2=NCCS2)cc1 | 28000 nM | 38 nM |  |
| O=C(NC1CCCCC1)Oc1ccc([N+](=O)[O-])cc1 | 19000 nM |  | inhibition [2]: 25% |
| CCCCNC(=O)Oc1ccc([N+](=O)[O-])cc1 |  |  | inhibition [2]: 16% |
| CCCCCCNC(=O)Oc1ccc(-c2csnn2)cc1 | 11000 nM | 19 nM |  |
| CCCCCCNC(=O)Oc1ccc(C2=NCCS2)cc1 |  | 8.2 nM |  |
| O=C(NC1CCCCC1)Oc1ccc(C2=NCCS2)cc1 | 27000 nM | 100 nM |  |
| Cc1ccc(CNC(=O)Oc2ccc(C3=NCCO3)cc2)cc1 | 125000 nM | 180 nM | residual activity [3]: 6% |
| O=C(NC1CCCC1)Oc1ccc(C2=NCCO2)cc1 | 11000 nM | 100 nM | residual activity [3]: 21% |
| CCCCCCCCCCCCNC(=O)Oc1cccc(-c2csnn2)c1 |  | 0.24 nM | residual activity [3]: 13%; inhibition [4]: 57% |
| COc1ccc(CNC(=O)Oc2ccc(C3=NCCS3)cc2)cc1 | 46000 nM | 320 nM | residual activity [3]: 21% |
| CCCCCCNC(=O)Oc1ccccc1 |  |  | inhibition [5]: 41% |
| CCCCNC(=O)Oc1ccc(C#N)cc1 |  |  | inhibition [2]: 25% |
| CCCCNC(=O)Oc1ccccc1-c1csnn1 |  |  | inhibition [2]: inactive |
| CCCCC/C=C\C/C=C\C/C=C\C/C=C\CCCCN1C(=O)C=CC1=O |  |  | IC50 [6]: 140 nM |
| CCCCCCCCCCCCNC(=O)Oc1ccc(-c2csnn2)cc1 | 1900 nM | 12 nM | IC50 [7]: 82 nM; Activity [8]: Active; Activity [9]: Active |
| CCCCCCNC(=O)Oc1ccc(Br)cc1 |  |  | residual activity [3]: 16% |
| CCCCNC(=O)Oc1ccc(C2=NCCO2)cc1 | 34000 nM | 120 nM |  |
| O=C(NC1CCCCC1)Oc1ccc(-c2csnn2)cc1 |  | 21 nM | inhibition [5]: 28% |
| CCCCCCNC(=O)Oc1ccc(C(=O)OC)cc1 | 35000 nM |  |  |
| O=C(Nc1ccc(-c2ccccc2)cc1)OC1CCCCC1 |  | 108000 nM | IC50 [10]: 17000 nM |
| CCCCCCNC(=O)Oc1ccc(C(=O)OC)cc1OC |  | 5.5 nM |  |
| CCCCNC(=O)Oc1ccc(C(=O)OC)cc1 |  |  | inhibition [2]: 35% |
| CCCCCCNC(=O)Oc1ccc(C(=O)OC)cc1I |  | 24 nM |  |
| CCCCCCCCCCCCNC(=O)Oc1ccc(C2=NCCS2)cc1 |  | 6.3 nM |  |

| Compound | IC50 (Monoglyceride lipase) | IC50 [1] | further results |
| --- | --- | --- | --- |
| O=C(Nc1ccc([N+](=O)[O-])cc1)OC1CCCCC1 |  |  | inhibition [5]: inactive; inhibition [2]: 9% |
| O=C(NC1CCCC1)Oc1ccc(-c2csnn2)cc1 |  | 20 nM |  |
| CCCCCCNC(=O)Oc1ccc(C)cc1 |  |  | inhibition [2]: 27% |
| CCCCNC(=O)Oc1ccc(OC)cc1 |  |  | inhibition [2]: 5% |
| O=C(NCc1ccccc1)Oc1ccc(C2=NCCS2)cc1 | 42000 nM | 290 nM |  |
| CCCCNC(=O)Oc1ccc(C2=NCCS2)cc1 | 31000 nM | 520 nM | residual activity [11]: 54% |
| Cc1ccccc1CNC(=O)Oc1ccc(C2=NCCS2)cc1 | 46000 nM | 62 nM |  |
| CCCCCCCCCCCCNC(=O)Oc1ccccc1-c1csnn1 |  | 50 nM | IC50 [12]: 18000 nM |
| CC(C)(C)NC(=O)Oc1ccc(C2=NCCS2)cc1 |  | 7000 nM | inhibition [5]: inactive |
| CCCCCCNC(=O)Oc1c(C(C)(C)C)cc(C(=O)OC)cc1C(C)(C)C |  |  | inhibition [2]: 4% |
| CCCCNC(=O)Oc1cccc(-c2csnn2)c1 |  | 6.9 nM |  |
| O=C(NCc1ccccc1)Oc1ccc(-c2csnn2)cc1 |  | 44 nM | residual activity [3]: 22% |
| CCCCCCNC(=O)Oc1ccc(C(=O)OC)cc1C |  | 55 nM |  |
| CCCCNC(=O)Oc1ccc(-c2csnn2)cc1 |  | 160 nM | inhibition [5]: 46%; residual activity [3]: 22% |
| CCCCCCCCCCCCNC(=O)Oc1ccc(C(=O)OC)cc1 | 2800 nM |  |  |
| Cc1ccccc1CNC(=O)Oc1ccc(C2=NCCO2)cc1 | 35000 nM | 34 nM | residual activity [3]: 12% |
| NC(=O)c1cccc(-c2cccc(OC(=O)NC3CCCCC3)c2)c1 |  |  | inhibition [13]: 30%; Activity [14]: Active |
| CCCCCCNC(=O)Nc1ccc(-c2csnn2)cc1 |  |  | inhibition [5]: inactive; inhibition [2]: 9% |
| CCCCCCCCCCCCNC(=O)Oc1ccccc1 |  |  | inhibition [5]: 36% |
| O=C(NC1CCCC1)Oc1ccc(C2=NCCS2)cc1 | 11000 nM | 130 nM |  |
| CCCNC(=O)Oc1ccc(C2=NCCS2)cc1 | 46000 nM | 1700 nM | residual activity [3]: 6% |
| COC(=O)c1ccc(OC(=O)NC2CCCCC2)cc1 | 14000 nM |  | inhibition [2]: 41% |
| Cc1ccc(CNC(=O)Oc2ccc(C3=NCCS3)cc2)cc1 | 94000 nM | 280 nM |  |
| CCNC(=O)Oc1ccc(C2=NCCS2)cc1 | 102000 nM | 15000 nM | residual activity [3]: 12% |
